Experimental data published in ChEMBL document CHEMBL4376812 (J Med Chem, 2019).
Active and inactive are the calls of the source. No cut-off for these calls is given here.

What was measured:
[1] = molecular target: JAK1/TYK2 (Homo sapiens, UniProt P23458+P29597); experiment: Inhibition of JAK1/TYK2 in human Kit225 T cells assessed as inhibition of STAT phosphorylation by luciferase reporter assay; type: cell-based
Summary of the method: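 T-cells carrying a stably integrated STAT-dependent luciferase reporter were stimulated with IFNα or IL-23 to measure TYK2/JAK1-dependent signalling. Dose–response curves gave IC50.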

[2] = molecular target: Non-receptor tyrosine-protein kinase TYK2 (Homo sapiens, UniProt P29597); experiment: Inhibition of TYK2 in human whole blood assessed as decrease in IFNalpha-induced STAT5 phosphorylation preincubated for 1 hr followed by stimulation with IFN-alpha for 15 mins by fluorescence analysis; type: tissue-based
Summary of the method: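 Human whole blood stimulated with IFNα; STAT5 phosphorylation was read in cells by staining and flow cytometry. IC50 from dose–response; mean of at least three experiments.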

[3] = Permeability coefficient, Kp across basolateral to apical side in human Caco2 cells; type: ADME, cell-based; details: Caco-2, read-out: permeability
Summary of the method: (§1)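 Caco-2 monolayer permeability measured in both directions, apical-to-basal and basal-to-apical, reported as Pc in nm/s. An efflux ratio was calculated from the two directions.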

[4] = Permeability coefficient, Kp across apical to basolateral side in human Caco2 cells; type: ADME, cell-based; details: Caco-2, read-out: permeability; summary of the method: as §1
[5] = Metabolic stability in mouse liver microsomes assessed as compound remaining incubated for 10 mins; type: ADME, Microsome; details: read-out: Stability
Summary of the method: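 Mouse liver microsomal stability, reported as percent of parent remaining after a 10 min incubation. Values are means of at least three experiments unless otherwise noted.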

[6] = molecular target: Non-receptor tyrosine-protein kinase TYK2 (Mus musculus, UniProt Q9R117); experiment: Inhibition of TYK2 in mouse whole blood assessed as decrease in IFNalpha-induced STAT1 phosphorylation preincubated for 1 hr followed by stimulation with IFN-alpha for 15 mins by fluorescence analysis; type: tissue-based
Summary of the method: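 Mouse whole blood stimulated with IFNα; STAT1 phosphorylation was measured by cellular staining and flow cytometry. Read as IC50.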

[7] = species: Homo sapiens; experiment: Selectivity ratio of IC50 for JAK1/JAK3 in human PBMC assessed as decrease in IL2-induced STAT5 phosphorylation in CD3+ T cells to IC50 for TYK2 JH2 domain in human PBMC assessed as decrease in IFNalpha-induced STAT5 phosphorylation; type: cell-based; details: tested as the 2H-labelled form
Summary of the method: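 Human PBMC were stimulated with IL-2 (JAK1/JAK3) or IFNα (TYK2), and STAT5 phosphorylation in CD3⁺ T-cells was the end point. The ratio is IL-2 IC50 over IFNα IC50, with means from at least three separate experiments.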

[8] = species: Homo sapiens; experiment: Selectivity ratio of IC50 for c-kit (unknown origin) to IC50 for His-tagged recombinant human TYK2 pseudokinase JH2 domain (575-869 residues) incubated for 1 hr by HTRF assay; details: tested as the 2H-labelled form
[9] = species: Homo sapiens; experiment: Selectivity ratio of IC50 for JAK2 in GM-CSF-stimulated human TF-1 cells to IC50 for TYK2 JH2 domain in human PBMC assessed as decrease in IFNalpha-induced STAT5 phosphorylation; details: tested as the 2H-labelled form
[10] = Metabolic stability in mouse liver microsomes assessed as half life; type: ADME, Microsome
Summary of the method: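 Liver microsomes from human, rat, mouse, dog, cynomolgus monkey and rabbit were incubated with compound. Stability is reported as half-life (T1/2, min). Values are means of at least three separate experiments.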

[11] = molecular target: Voltage-gated inwardly rectifying potassium channel KCNH2 (Homo sapiens, UniProt Q12809); experiment: Inhibition of human ERG by in vitro ion channel flux assay
[12] = test system: Mus musculus; experiment: Protection against IL23-induced acanthosis C57BL/6 mouse assessed as reduction in ear swelling at 30 mg/kg, po via gavage bid for 9 days with first dose given prior to first IL23 challenge and twice a day thereafter by caliper method; type: functional, organism-based; details: tested as the 2H-labelled form
[13] = test system: Mus musculus; experiment: Protection against IL23-induced acanthosis C57BL/6 mouse assessed as reduction in ear swelling at 15 mg/kg, po via gavage bid for 9 days with first dose given prior to first IL23 challenge and twice a day thereafter by caliper method; type: functional, organism-based; details: tested as the 2H-labelled form
[14] = test system: Mus musculus; experiment: Protection against IL23-induced acanthosis C57BL/6 mouse assessed as inhibition in IL-23 mRNA expression in ear skin compound dosed orally via gavage bid for 9 days with first dose given prior to first IL23 challenge and twice a day thereafter by qRT-PCR analysis; type: functional, organism-based; details: tested as the 2H-labelled form
Summary of the method: (§2)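 IL-23 was injected intradermally and repeatedly into mouse ears to induce psoriasis-like acanthosis. Compound was given orally twice daily for 9 days in EtOH:TPGS:PEG300 (5:5:90), at 7.5, 15 and 30 mg/kg. Skin biopsies were analysed for cytokine transcripts (IL-17A, IL-21, IL-12/IL-23 subunits) by quantitative PCR. Eight mice per group.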

[15] = test system: Mus musculus; experiment: Protection against IL23-induced acanthosis C57BL/6 mouse assessed as inhibition in IL-12 mRNA expression in ear skin compound dosed orally via gavage bid for 9 days with first dose given prior to first IL23 challenge and twice a day thereafter by qRT-PCR analysis; type: functional, organism-based; details: tested as the 2H-labelled form; summary of the method: as §2
[16] = test system: Mus musculus; experiment: Protection against IL23-induced acanthosis C57BL/6 mouse assessed as inhibition in IL-21 mRNA expression in ear skin compound dosed orally via gavage bid for 9 days with first dose given prior to first IL23 challenge and twice a day thereafter by qRT-PCR analysis; type: functional, organism-based; details: tested as the 2H-labelled form; summary of the method: as §2
[17] = test system: Mus musculus; experiment: Protection against IL23-induced acanthosis in C57BL/6 mouse assessed as reduction in ear swelling compound dosed orally via gavage bid for 9 days with first dose given prior to first IL23 challenge and twice a day thereafter by caliper method; type: functional, organism-based; details: tested as the 2H-labelled form
[18] = test system: Mus musculus; experiment: Protection against IL23-induced acanthosis C57BL/6 mouse assessed as inhibition in epidermal hyperplasia at 30 mg/kg, po via gavage bid for 9 days with first dose given prior to first IL23 challenge and twice a day thereafter by H and E staining based analysis; type: functional, organism-based; details: tested as the 2H-labelled form
Summary of the method: (§3)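 IL-23 was injected intradermally and repeatedly into mouse ears. Compound was dosed orally twice daily for 9 days in EtOH:TPGS:PEG300 (5:5:90), at 7.5, 15 or 30 mg/kg. Histological scoring covered epidermal hyperplasia and inflammatory infiltration. Eight mice per group; means ± SEM; one-way ANOVA.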

[19] = test system: Mus musculus; experiment: Protection against IL23-induced acanthosis C57BL/6 mouse assessed as inhibition of inflammatory cellular infiltration compound dosed orally via gavage bid for 9 days with first dose given prior to first IL23 challenge and twice a day thereafter by H and E staining based analysis; type: functional, organism-based; details: tested as the 2H-labelled form
Summary of the method: (§4)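 IL-23 was injected intradermally into mouse ears repeatedly to drive acanthosis. Test agent was given orally twice daily for 9 days at 7.5, 15 or 30 mg/kg in EtOH:TPGS:PEG300 (5:5:90), with an anti-IL-23 adnectin as positive control. Epidermal hyperplasia and cellular infiltration were scored histologically. Eight mice per group; means ± SEM; one-way ANOVA.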

[20] = test system: Mus musculus; experiment: Protection against IL23-induced acanthosis C57BL/6 mouse assessed as inhibition of inflammatory cellular infiltration at 30 mg/kg, po via gavage bid for 9 days with first dose given prior to first IL23 challenge and twice a day thereafter by H and E staining based analysis; type: functional, organism-based; details: tested as the 2H-labelled form; summary of the method: as §4
[21] = test system: Mus musculus; experiment: Protection against IL23-induced acanthosis C57BL/6 mouse assessed as inhibition in IL-17A mRNA expression in ear skin compound dosed orally via gavage bid for 9 days with first dose given prior to first IL23 challenge and twice a day thereafter by qRT-PCR analysis; type: functional, organism-based; details: tested as the 2H-labelled form
Summary of the method: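 Mice given repeated intradermal IL-23 injections into the ears to induce acanthosis. Oral dosing twice daily for 9 days at 7.5, 15 or 30 mg/kg in 5:5:90 EtOH:TPGS:PEG300 vehicle; anti-IL-23 adnectin served as positive control. Skin biopsies analysed by quantitative PCR for IL-17A expression. Eight mice per group; means ± SEM; one-way ANOVA.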

[22] = test system: Mus musculus; experiment: Protection against IL23-induced acanthosis C57BL/6 mouse assessed as inhibition in epidermal hyperplasia compound dosed orally via gavage bid for 9 days with first dose given prior to first IL23 challenge and twice a day thereafter by H and E staining based analysis; type: functional, organism-based; details: tested as the 2H-labelled form; summary of the method: as §3

Sequence of Non-receptor tyrosine-protein kinase TYK2 (Homo sapiens, UniProt P29597) (P29597 whole entry): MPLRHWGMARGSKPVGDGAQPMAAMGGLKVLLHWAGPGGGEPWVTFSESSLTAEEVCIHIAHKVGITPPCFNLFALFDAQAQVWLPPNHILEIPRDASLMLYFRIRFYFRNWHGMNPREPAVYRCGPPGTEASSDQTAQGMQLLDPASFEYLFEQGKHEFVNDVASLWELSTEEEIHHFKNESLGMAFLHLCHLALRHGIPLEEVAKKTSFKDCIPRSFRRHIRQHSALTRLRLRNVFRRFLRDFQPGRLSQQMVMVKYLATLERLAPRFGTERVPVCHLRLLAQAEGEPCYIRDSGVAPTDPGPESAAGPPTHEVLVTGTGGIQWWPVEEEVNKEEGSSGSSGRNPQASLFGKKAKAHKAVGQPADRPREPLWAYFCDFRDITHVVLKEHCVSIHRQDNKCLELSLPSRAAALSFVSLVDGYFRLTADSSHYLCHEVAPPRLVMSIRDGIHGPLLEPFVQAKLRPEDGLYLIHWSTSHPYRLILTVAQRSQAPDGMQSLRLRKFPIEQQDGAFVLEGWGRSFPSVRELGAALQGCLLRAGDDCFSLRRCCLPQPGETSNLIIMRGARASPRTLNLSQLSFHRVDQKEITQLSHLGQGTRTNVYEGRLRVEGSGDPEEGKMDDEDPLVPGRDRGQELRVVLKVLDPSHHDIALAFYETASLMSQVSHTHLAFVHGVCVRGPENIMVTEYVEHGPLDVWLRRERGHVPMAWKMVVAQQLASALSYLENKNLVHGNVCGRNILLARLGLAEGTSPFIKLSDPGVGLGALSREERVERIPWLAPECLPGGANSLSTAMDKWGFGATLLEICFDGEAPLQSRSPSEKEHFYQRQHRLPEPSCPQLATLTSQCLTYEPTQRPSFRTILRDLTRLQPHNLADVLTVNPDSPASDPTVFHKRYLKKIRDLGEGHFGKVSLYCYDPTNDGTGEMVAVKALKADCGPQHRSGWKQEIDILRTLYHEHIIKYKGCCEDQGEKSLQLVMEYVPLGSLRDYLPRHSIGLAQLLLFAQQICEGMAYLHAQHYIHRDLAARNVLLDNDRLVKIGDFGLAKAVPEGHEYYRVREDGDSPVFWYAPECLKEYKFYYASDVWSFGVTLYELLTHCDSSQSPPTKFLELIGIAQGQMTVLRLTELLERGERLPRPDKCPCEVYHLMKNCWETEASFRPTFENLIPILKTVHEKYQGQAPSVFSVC
Sequence of Non-receptor tyrosine-protein kinase TYK2 (Mus musculus, UniProt Q9R117) (Q9R117 whole entry): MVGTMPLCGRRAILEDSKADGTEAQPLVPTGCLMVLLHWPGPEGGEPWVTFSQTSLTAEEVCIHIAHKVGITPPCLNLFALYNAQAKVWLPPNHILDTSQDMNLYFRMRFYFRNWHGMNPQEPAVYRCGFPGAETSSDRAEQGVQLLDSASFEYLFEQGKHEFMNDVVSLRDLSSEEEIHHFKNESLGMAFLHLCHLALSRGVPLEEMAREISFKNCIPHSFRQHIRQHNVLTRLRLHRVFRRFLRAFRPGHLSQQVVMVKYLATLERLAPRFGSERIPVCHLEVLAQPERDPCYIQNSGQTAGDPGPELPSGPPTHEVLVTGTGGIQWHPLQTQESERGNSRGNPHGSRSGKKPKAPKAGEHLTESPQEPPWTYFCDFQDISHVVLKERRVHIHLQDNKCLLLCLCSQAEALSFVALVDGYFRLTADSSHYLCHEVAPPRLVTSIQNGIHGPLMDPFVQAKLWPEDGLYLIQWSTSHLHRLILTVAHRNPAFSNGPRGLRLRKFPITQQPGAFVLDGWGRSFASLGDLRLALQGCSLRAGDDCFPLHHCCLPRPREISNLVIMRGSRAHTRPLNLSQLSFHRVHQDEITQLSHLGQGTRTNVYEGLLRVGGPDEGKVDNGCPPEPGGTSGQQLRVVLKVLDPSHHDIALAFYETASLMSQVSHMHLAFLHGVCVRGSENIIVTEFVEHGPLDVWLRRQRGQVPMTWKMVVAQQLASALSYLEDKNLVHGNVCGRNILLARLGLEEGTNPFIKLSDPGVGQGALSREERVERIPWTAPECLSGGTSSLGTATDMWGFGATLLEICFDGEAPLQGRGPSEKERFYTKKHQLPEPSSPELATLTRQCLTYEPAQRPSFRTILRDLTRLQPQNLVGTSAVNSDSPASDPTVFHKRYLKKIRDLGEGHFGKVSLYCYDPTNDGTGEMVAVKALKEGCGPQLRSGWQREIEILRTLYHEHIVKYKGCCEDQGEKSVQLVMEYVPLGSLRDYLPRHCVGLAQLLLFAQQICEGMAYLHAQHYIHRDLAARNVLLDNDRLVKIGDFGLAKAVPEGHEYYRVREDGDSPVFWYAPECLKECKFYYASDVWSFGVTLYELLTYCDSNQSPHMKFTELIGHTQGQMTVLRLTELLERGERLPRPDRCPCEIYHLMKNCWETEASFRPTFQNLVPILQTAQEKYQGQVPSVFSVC
Sequence of JAK1/TYK2 (P23458 whole entry): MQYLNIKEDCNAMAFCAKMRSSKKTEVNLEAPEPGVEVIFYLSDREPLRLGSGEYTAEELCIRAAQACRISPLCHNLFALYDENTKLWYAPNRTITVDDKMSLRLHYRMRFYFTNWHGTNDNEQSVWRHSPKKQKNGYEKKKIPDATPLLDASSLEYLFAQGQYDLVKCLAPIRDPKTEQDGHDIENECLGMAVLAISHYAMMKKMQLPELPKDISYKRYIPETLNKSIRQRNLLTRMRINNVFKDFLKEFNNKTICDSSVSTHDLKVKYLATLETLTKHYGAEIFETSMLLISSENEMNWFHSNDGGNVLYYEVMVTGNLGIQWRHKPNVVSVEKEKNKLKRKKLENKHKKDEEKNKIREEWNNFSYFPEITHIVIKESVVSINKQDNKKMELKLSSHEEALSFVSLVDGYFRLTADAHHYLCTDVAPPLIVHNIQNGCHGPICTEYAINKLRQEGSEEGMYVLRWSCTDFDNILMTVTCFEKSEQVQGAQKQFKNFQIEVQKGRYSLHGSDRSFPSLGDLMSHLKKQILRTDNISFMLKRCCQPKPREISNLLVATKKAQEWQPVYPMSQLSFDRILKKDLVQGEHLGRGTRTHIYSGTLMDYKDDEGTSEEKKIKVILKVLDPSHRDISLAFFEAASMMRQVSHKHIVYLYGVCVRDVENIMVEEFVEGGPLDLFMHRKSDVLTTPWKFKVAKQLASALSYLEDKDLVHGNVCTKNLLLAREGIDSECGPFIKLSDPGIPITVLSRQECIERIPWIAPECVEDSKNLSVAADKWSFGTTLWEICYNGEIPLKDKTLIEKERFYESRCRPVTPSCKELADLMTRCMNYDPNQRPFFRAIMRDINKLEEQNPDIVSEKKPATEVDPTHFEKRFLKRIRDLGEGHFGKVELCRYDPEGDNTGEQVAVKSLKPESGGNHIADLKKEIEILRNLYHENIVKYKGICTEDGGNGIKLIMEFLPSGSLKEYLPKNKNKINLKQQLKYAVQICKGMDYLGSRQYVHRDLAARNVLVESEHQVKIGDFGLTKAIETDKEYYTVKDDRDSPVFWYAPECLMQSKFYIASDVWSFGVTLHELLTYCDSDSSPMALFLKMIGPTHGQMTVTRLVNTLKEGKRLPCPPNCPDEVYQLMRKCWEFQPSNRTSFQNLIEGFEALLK
Sequence of JAK1/TYK2 (P29597 whole entry): as the sequence (P29597 whole entry) above
Sequence of Voltage-gated inwardly rectifying potassium channel KCNH2 (Q12809 whole entry): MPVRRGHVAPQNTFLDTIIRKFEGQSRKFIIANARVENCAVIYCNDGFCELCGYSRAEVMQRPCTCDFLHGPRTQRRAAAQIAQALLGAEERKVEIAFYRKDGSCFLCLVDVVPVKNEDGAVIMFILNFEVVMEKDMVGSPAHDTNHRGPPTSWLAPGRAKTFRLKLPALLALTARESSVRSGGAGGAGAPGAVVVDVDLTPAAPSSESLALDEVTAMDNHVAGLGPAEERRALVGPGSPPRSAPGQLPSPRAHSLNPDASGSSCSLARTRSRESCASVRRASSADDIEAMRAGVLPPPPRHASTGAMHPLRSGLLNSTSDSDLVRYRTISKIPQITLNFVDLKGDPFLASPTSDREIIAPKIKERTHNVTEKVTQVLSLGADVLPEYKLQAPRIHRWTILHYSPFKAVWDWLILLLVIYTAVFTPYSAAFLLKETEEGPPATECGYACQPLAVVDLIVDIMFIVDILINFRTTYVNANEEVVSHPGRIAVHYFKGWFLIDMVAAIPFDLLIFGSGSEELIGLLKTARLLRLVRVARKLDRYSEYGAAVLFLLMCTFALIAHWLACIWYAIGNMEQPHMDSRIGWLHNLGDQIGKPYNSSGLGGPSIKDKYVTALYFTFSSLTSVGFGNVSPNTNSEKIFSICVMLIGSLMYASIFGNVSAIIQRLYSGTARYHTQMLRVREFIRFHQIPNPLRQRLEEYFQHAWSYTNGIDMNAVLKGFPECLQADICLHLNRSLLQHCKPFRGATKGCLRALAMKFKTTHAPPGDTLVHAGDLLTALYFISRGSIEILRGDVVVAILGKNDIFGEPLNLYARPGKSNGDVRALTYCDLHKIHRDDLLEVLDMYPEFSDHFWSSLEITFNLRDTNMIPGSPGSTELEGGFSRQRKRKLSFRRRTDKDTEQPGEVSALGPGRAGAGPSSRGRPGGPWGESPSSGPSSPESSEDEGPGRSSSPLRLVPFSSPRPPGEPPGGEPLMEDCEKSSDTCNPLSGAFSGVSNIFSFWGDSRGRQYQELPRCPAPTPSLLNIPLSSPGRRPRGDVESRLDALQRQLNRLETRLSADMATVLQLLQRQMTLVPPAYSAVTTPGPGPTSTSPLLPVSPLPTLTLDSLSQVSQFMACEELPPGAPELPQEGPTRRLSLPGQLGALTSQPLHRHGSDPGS

Row | IC50 [1] [nM] | IC50 [2] [nM] | remaining at 10 min [5] [%] | IC50 [6] [nM] | SMILES | other results
1 | 220 | 270 |  |  | CNC(=O)c1cnc(Nc2cc(C)c(F)cn2)cc1Nc1cccc(C(=O)NCCO)c1OC | 
2 | 30 | 62 |  |  | CNC(=O)c1cnc(Nc2cc(C)c(F)cn2)cc1Nc1cccc(C(N)=O)c1OC | Papp B→A [3]: 26 ×10⁻⁶ cm/s; Papp A→B [4]: < 1.5 ×10⁻⁶ cm/s
3 | 490 | 520 |  |  | CNC(=O)c1ccc(Nc2cc(Nc3ccc(F)cn3)ncc2C(=O)NC)c(OC)c1 | Papp A→B [4]: < 1.5 ×10⁻⁶ cm/s
4 |  | > 10000 |  |  | [2H]C([2H])([2H])NC(=O)c1nnc(NC(=O)C2CC2)cc1Nc1cccc(-c2ncn(C)n2)c1 | 
5 | 8 | 23 | 51 | 310 | CNC(=O)c1cnc(Nc2cc(C)c(F)cn2)cc1Nc1cccc(-c2nc[nH]n2)c1OC | 
6 | 63 | 120 |  |  | CNC(=O)c1cnc(Nc2ccc(F)cn2)cc1Nc1cccc(C(N)=O)c1OC | 
7 |  |  |  |  | CNC(=O)c1nnc(Nc2ccccn2)cc1Nc1ccccc1S(C)(=O)=O | Ratio IC50 [7]: 210; Ratio IC50 [8]: 690; Ratio IC50 [9]: 270
8 | 51 | 160 |  |  | CNC(=O)c1cnc(Nc2cc(C)c(F)cn2)cc1Nc1cccc(C(=O)NCCN2CCOCC2)c1OC | 
9 | 22 | 180 |  |  | CNC(=O)c1cnc(Nc2cc(C)c(F)cn2)cc1Nc1cccc(C(=O)NCc2ccccn2)c1OC | 
10 | 8 | 13 | 89 | 100 | [2H]C([2H])([2H])NC(=O)c1cnc(NC(=O)C2CC2)cc1Nc1cccc(-c2ncn(C)n2)c1OC | half-life [10]: > 2 h; Papp A→B [4]: < 1.5 ×10⁻⁶ cm/s
11 | 12 | 69 | 78 | 700 | CNC(=O)c1cnc(Nc2ccc(C(F)(F)F)cn2)cc1Nc1cccc(-c2ncn(C)n2)c1OC | IC50 [11]: 16000 nM; Papp A→B [4]: 1.6 ×10⁻⁶ cm/s
12 | 7 | 40 | 63 | 320 | CNC(=O)c1cnc(Nc2cc(C)c(F)cn2)cc1Nc1cccc(-c2n[nH]c(C)n2)c1OC | 
13 | 930 | 390 |  |  | CNC(=O)c1cnc(Nc2ccc(F)cn2)cc1Nc1ccc(C(N)=O)cc1OC | 
14 |  |  |  |  | CNC(=O)c1nnc(NC(=O)C2CC2)cc1Nc1cccc(-c2ncn(C)n2)c1OC | Activity [12]: Active; Activity [13]: Active; Activity [14]: Dose-dependent effect; Activity [15]: Dose-dependent effect; Activity [16]: Dose-dependent effect; Activity [17]: Dose-dependent effect; Activity [18]: Active; Activity [19]: Dose-dependent effect; Activity [20]: Active; Activity [21]: Dose-dependent effect; Activity [22]: Dose-dependent effect
15 | 64 | 870 |  |  | CNC(=O)c1cnc(Nc2cc(C)c(F)cn2)cc1Nc1cccc(C(=O)NCC2CC2)c1OC | 
16 | 15 | 170 | 46 | 522 | CNC(=O)c1cnc(Nc2cc(C)c(F)cn2)cc1Nc1cccc(-c2nnco2)c1OC | 
